Screening results deposited in PubChem by Broad Institute.
SIRT5 inh – inhibitors of human sirtuin-5 desuccinylase; Purified SirT5, succinyl-peptide AMC, trypsin-coupled fluorescence; 330,000 compounds, 1.1% hits; Q9NXA8; inhibition, % at 15 µM; in the data active = inhibition above about 15%; inconclusive = no clear call, values can overlap the other calls
Target sequence (Q9NXA8 whole entry, looked up): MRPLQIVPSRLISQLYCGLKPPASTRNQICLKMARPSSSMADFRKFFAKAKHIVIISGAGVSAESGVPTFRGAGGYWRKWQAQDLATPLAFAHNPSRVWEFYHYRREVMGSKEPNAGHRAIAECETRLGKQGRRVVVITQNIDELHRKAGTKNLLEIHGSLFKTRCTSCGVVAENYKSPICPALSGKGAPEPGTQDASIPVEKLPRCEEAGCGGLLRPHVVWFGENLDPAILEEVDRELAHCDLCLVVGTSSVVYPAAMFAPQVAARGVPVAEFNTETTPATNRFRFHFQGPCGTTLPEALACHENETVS
DENV2 CPE – protects cells from dengue virus 2 cytopathic effect; DENV2-infected cells, cytopathic effect rescue, plate reader; CPE inhibition, % at 9.99 µM; 350,000 compounds, 1.7% hits; AID 651640; in the data active = CPE inhibition above about 20%, passing the limit was not always enough; inconclusive = no clear call, values can overlap the other calls; tested in BHK-21 cells
E-selectin induc – E-selectin induction on HUVECs. HUVEC E-selectin immunofluorescence imaging; normalized: neutral wells 0, TNF-alpha wells 100. 260,000 compounds, 0.37% hits. activation, % at 7.58 µM. P16581. AID 686992;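 active = mean E-selectin-positive cell signal at least 10% of the positive control, reached in at least 60% of replicates, without over 20% cell loss; inconclusive = no rule given, readout overlaps actives, possibly toxicity-flagged; inactive = the rest, including those meeting only one limit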
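Material: HUVEC primary endothelial cells; Amount: 3,000 cells per well; Dosing: single concentration; Medium: EGM-2 growth medium on 0.1% gelatin-coated wells; Read-out basis: percent E-selectin-positive cells; Signal: immunofluorescence imaging; Control set: TNF-alpha, DMSO.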
Of the large screens only hits and unclear results are named; the others gave an inactive call; ! = a repeat was not active. Compounds with a hit are over-represented: about 2.9% of the library has one in this group of screens.

O=C(NCc1ccccn1)c1ccc([N+](=O)[O-])cc1	none (no result: E-selectin induc)
CCNC(=O)N(CC)C[C@H]1N[C@@](C)(C(=O)OC)[C@H]2C(=O)N(C)C(=O)[C@@H]12	DENV2 CPE 46
CCCNC(=O)N1CCC2(CC1)CN(C(=O)CCC)[C@@H](CO)c1[nH]c3cc(OC)ccc3c12	none
COc1ccc(CN(C)CC(=O)NC(=O)NCc2ccccc2)cc1OC	none (no result: E-selectin induc)
COc1ccccc1N1CCN(C(=O)C(=O)c2c(C)[nH]c3ccccc23)CC1	none
O=C(c1ccc(N2CCN(C(=O)c3ccc(F)c(F)c3)CC2)cc1)c1cccc(F)c1	DENV2 CPE inconclusive
CCn1c(CCc2ccccc2)n[nH]c1=S	none (no result: SIRT5 inh)
CCN(C[C@H]1[C@H](c2ccccc2)[C@@H](CO)N1C(C)=O)C(=O)NC1CCCC1	none
Cn1c(=O)c2c(-c3ccccc3)n(-c3cccc(O)c3)cc2n(C)c1=O	SIRT5 inh 38.7
O=C(O)C[C@H]1c2cc(C(F)(F)F)ccc2S(=O)(=O)N1Cc1ccccc1	none
C[C@@H]1CN([C@H](C)CO)C(=O)Cc2cc(NC(=O)CCCN(C)C)ccc2O[C@@H]1CN(C)Cc1ccc(-c2ccccc2)cc1	SIRT5 inh 99.0 (no result: E-selectin induc)
Cc1ccc(CCNC(=O)CN(c2cc(C)cc(C)c2)S(=O)(=O)c2c(C)noc2C)cc1	none (no result: E-selectin induc)
CCOC(=O)N(C)[C@H]1C[C@H]2c3[nH]c4ccccc4c3CCN2C(=O)[C@H]1[C@H](C)O	none
C[C@@H]1CN([C@H](C)CO)C(=O)CCCn2nncc2CO[C@H]1CN(C)Cc1cccnc1	SIRT5 inh 17!
COC(=O)C1=C(C)N(C)C(=NCc2ccc(OC)cc2)NC1c1ccc(F)cc1 (centres undefined)	DENV2 CPE 50 (no result: SIRT5 inh)
CN(C)C1(CNC(=O)C2CCN(S(=O)(=O)c3ccccc3C(F)(F)F)CC2)CCCCC1	DENV2 CPE 31.0 (no result: E-selectin induc)
C[C@H]1CCCCO[C@H](CN(C)C(=O)Nc2ccc(C(F)(F)F)cc2)[C@@H](C)CN([C@@H](C)CO)C(=O)c2cc(NC(=O)c3ccncc3)ccc2O1	none
O=C(c1ccc2c(c1)OCO2)N1C[C@@H]2[C@H](c3ccccc31)[C@H](CO)N2Cc1ccc2c(c1)OCO2	none (no result: SIRT5 inh, DENV2 CPE)
Cc1ccc(NC(=O)c2ccc3c(c2)CCN3S(C)(=O)=O)cc1	SIRT5 inh 20.2, DENV2 CPE 30.1 (no result: E-selectin induc)
O=C(O)C[C@@H]1C[C@@H]2c3cc(NC(=O)CC4CC4)ccc3O[C@@H]2[C@@H](CO)O1	none
C[C@H]1CN([C@@H](C)CO)C(=O)c2cc(C#CCN(C)C)cnc2O[C@@H]1CN(C)C(=O)Nc1ccccc1F	none
C[C@H](CO)N1C[C@H](C)[C@H](CN(C)Cc2ccc(C(=O)O)cc2)Oc2ccc(NC(=O)Nc3ccc(F)cc3)cc2CC1=O	none
CCCCCC(=O)OCc1ccc(C2=CC(=O)CC(C)(C)C2=O)cc1	none (no result: E-selectin induc)
Cc1noc(C)c1S(=O)(=O)N(C)C[C@@H]1Oc2ccc(NS(C)(=O)=O)cc2CC(=O)N([C@@H](C)CO)C[C@H]1C	none
COc1cccc(C2Nc3ccc4ccccc4c3C3=C2C(=O)CCC3)c1O (centres undefined)	SIRT5 inh 21.8
CC(=O)NC(Cc1ccccc1F)C(=O)NC1CCN(C(=O)Nc2ccc(C)cc2)CC1 (centres undefined)	none (no result: E-selectin induc)
N#Cc1ccc(-c2ccc([C@H]3[C@H](CO)N4CCCCN(S(=O)(=O)c5ccccc5)C[C@@H]34)cc2)cc1	DENV2 CPE 34
N#Cc1ccc(-c2ccc([C@H]3[C@H]4CN(C(=O)Nc5ccc(F)cc5)CCCCN4[C@H]3CO)cc2)cc1	DENV2 CPE 23.8
COc1ccccc1-c1noc2c1C(=O)N(Cc1cn(Cc3ccccc3)nn1)CC2	DENV2 CPE 55.8
O=C(CCS(=O)(=O)c1ccccc1)Nc1ccccn1	none
Brc1ccc2nc(-c3ccc(CN4CCC(c5nc6ccccc6[nH]5)CC4)cc3)c(-c3ccccc3)nc2c1	none
Cc1ccc(COCCN2CCN(S(=O)(=O)c3ccc(C)cc3)CCC2=O)cc1	none
O=C(c1ccc(F)cc1)N1CC(=O)N2[C@H](C1)[C@@H](c1ccc(C#CCC3CCCC3)cc1)[C@@H]2CO	none
COc1ccc(C#Cc2ccc([C@H]3[C@@H](CO)N4CCCCN(C(=O)c5ccncc5)C[C@H]34)cc2)cc1	DENV2 CPE 47
CC(C)NC(=O)N1[C@H](CO)[C@@H](c2ccccc2)C12CN(Cc1ccc(Cl)cc1)C2	none
C[C@H]1CN([C@@H](C)CO)C(=O)Cc2cc(NC(=O)Nc3ccc4c(c3)OCO4)ccc2O[C@H]1CN(C)S(C)(=O)=O	none
COC(=O)[C@]1(Cc2ccccc2)N=C(c2ccc(OCCCO)cc2)O[C@@H]1c1ccccc1CN=[N+]=[N-]	none (no result: E-selectin induc)
COc1cc(-c2nc3ccccn3c2N)ccc1O	none (no result: E-selectin induc)
COc1ccc([Si](C)(C)[C@H]2[C@H](CCn3cc([C@H](O)c4ccccc4)nn3)O[C@@]3(C(=O)N(C)c4ccccc43)[C@@H]2C)cc1	none (no result: E-selectin induc)
COc1ccc(S(=O)(=O)Nc2ccc3c(c2)C(=O)N([C@@H](C)CO)C[C@@H](C)[C@H](CN(C)Cc2ccc(Cl)c(Cl)c2)O3)cc1	none
O=c1[nH]c(CN2CCN(S(=O)(=O)/C=C/c3ccccc3)CC2)nc2cc(Cl)ccc12	none (no result: DENV2 CPE)
C[C@H](CO)N1C[C@H](C)[C@H](CN(C)Cc2cccnc2)Oc2cc(C3=CCCC3)ccc2S1(=O)=O	DENV2 CPE 28
CN(C)C(=S)Nc1cccc(-c2n[nH]c(=S)o2)c1	none
COCC(=O)N1[C@H](C#N)[C@H](c2ccccc2-c2ccccc2)[C@@H]1CO	none
COCCNC(=S)N(CCc1c(C)[nH]c2ccc(F)cc12)Cc1ccc(C)cc1	none
Fc1cccc(CSc2ccc(-c3ccc4c(c3)OCO4)nn2)c1	none (no result: E-selectin induc)
Nc1nccc(-c2ccc(-n3cnc4ccccc43)cc2)n1	SIRT5 inh 21
Cc1ccc(CNCc2cc(Cl)ccc2O)cc1	DENV2 CPE 88
COc1ccc(Cl)cc1NC(=O)CN(C)CC(=O)Nc1ccc(Br)cc1	none
CNC(=O)C[C@@H]1CC[C@@H]2[C@H](COc3ccc(NC(=O)c4cc(F)cc(F)c4)cc3C(=O)N2C)O1	SIRT5 inh 16.4, E-selectin induc inconclusive
CCN(C(=O)CSc1n[nH]c(N)n1)c1cccc2ccccc12	none (no result: E-selectin induc)
O=C(O)c1ccc(CNCc2cc(Cl)ccc2O)cc1	none (no result: SIRT5 inh)
